{"source": "ChEMBL document CHEMBL1154125", "about": "“Ebenfurans IV-VIII from Onobrychis ebenoides: evidence that C-prenylation is the key determinant of the cytotoxicity of 3-formyl-2-arylbenzofurans” (J Nat Prod, 2008)", "key": {"[1]": {"tested_on": "MCF7", "assay": "Cytotoxicity against human MCF7 cells by MTT assay in presence of 17-beta-estradiol", "format": "functional, cell-based", "outline": "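In phenol red-free MEM with 5% dextran-charcoal-treated FBS containing 0.1 nM 17β-estradiol, MCF-7 cultures received increasing concentrations of agents (DMSO solutions) for 3 days. Readout was MTT formazan absorbance at 550 nm relative to cells given the hormone alone. EC50 = concentration reaching 50% of efficacy, derived only for statistically significant effects.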"}, "[2]": {"tested_on": "MCF7", "assay": "Cytotoxicity against human MCF7 cells by MTT assay in absence of 17-beta-estradiol", "format": "functional, cell-based", "outline": "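Cells were grown in steroid-depleted medium (phenol red-free MEM, 5% dextran-charcoal FBS) plus DMSO vehicle. Increasing concentrations of agents in DMSO were applied for 3 days. Viable cells were estimated from MTT formazan absorbance at 550 nm. EC50 = concentration giving 50% of efficacy, computed only for statistically significant effects.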"}, "[3]": {"molecular_target": "T1, Estrogen receptor (Homo sapiens) (UniProt P03372)", "T1 sequence (whole entry)": "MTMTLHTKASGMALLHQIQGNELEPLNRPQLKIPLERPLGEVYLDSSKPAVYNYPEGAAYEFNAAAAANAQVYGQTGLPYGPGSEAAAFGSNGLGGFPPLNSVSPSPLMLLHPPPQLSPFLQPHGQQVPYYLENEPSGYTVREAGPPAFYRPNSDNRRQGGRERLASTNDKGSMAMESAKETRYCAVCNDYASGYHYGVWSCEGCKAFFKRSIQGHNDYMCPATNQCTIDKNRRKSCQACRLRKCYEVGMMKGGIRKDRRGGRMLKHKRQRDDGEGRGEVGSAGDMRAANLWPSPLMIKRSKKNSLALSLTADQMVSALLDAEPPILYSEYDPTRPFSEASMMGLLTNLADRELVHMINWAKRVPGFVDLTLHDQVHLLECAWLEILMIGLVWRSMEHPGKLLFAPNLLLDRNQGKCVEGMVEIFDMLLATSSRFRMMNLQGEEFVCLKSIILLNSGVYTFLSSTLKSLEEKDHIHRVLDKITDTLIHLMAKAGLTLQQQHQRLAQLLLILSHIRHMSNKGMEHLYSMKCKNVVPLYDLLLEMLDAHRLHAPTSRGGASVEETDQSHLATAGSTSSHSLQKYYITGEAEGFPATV", "assay": "Binding affinity to recombinant ERalpha by fluorescence polarization assay relative to 17-beta-estradiol"}, "[4]": {"tested_on": "MCF7", "assay": "Cytotoxicity against human MCF7 cells at 10 uM by MTT assay relative to control in absence of 17-beta-estradiol", "format": "functional", "outline": "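MCF-7 cells were grown in phenol red-free MEM with 5% dextran-charcoal-stripped FBS and vehicle (DMSO) only. They were exposed for 3 days to agents dissolved in DMSO: test compounds at 10 µM, 17β-estradiol at 0.1 nM, ICI 182,780 at 1 µM. MTT formazan was read at 550 nm. Efficacy = OD test × 100/OD vehicle control, given as mean ± SEM of at least three independent assays.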"}, "[5]": {"tested_on": "MCF7", "assay": "Cytotoxicity against human MCF7 cells at 10 uM by MTT assay relative to control in presence of 17-beta-estradiol", "format": "functional", "outline": "(§1)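 MCF-7 cells were kept in phenol red-free MEM with 5% dextran-charcoal-stripped FBS supplemented with 0.1 nM 17β-estradiol. They were treated for 3 days with test compounds at 10 µM, 17β-estradiol at 0.1 nM, or ICI 182,780 at 1 µM, all in DMSO. MTT conversion was read at 550 nm. OD × 100/OD of estradiol-alone control, mean ± SEM, ≥3 independent assays.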"}, "[6]": {"tested_on": "MCF7", "assay": "Cytotoxicity against human MCF7 cells at 0.1 nM by MTT assay relative to control in absence of 17-beta-estradiol", "format": "functional"}, "[7]": {"tested_on": "MCF7", "assay": "Cytotoxicity against human MCF7 cells at 0.1 nM by MTT assay relative to control in presence of 17-beta-estradiol", "format": "functional", "outline": "as §1"}, "[8]": {"tested_on": "MCF7", "assay": "Cytotoxicity against human MCF7 cells at 1 uM by MTT assay relative to control in the absence of 17-beta-estradiol", "format": "functional", "outline": "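MCF-7 cells in phenol red-free MEM with 5% dextran-charcoal-stripped FBS, vehicle (DMSO) only, no estradiol. ICI 182,780 at 1 µM applied for 3 days. Viable cells assessed by MTT formazan absorbance at 550 nm. Efficacy = OD treated ×100/OD vehicle control; mean ± SEM of at least three independent assays.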"}, "[9]": {"tested_on": "MCF7", "assay": "Cytotoxicity against human MCF7 cells at 1 uM by MTT assay relative to control in presence of 17-beta-estradiol", "format": "functional", "outline": "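MCF-7 cells in phenol red-free MEM with 5% dextran-charcoal-stripped FBS, supplemented with 0.1 nM 17β-estradiol. Treated with ICI 182,780 at 1 µM (DMSO) for 3 days. MTT conversion to formazan read at 550 nm. Efficacy = OD treated ×100/OD of estradiol-alone control; mean ± SEM of ≥3 independent assays.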"}}}
{"compound": "COc1cc2oc(-c3ccc(O)cc3O)c(C=O)c2c(O)c1CC=C(C)C", "note": "[EBENFURAN III]", "values": [{"measurement": "EC50", "setting": "[1]", "value": 2.9, "unit": "µM"}, {"measurement": "EC50", "setting": "[2]", "value": 2.6, "unit": "µM"}, {"measurement": "relative binding affinity (RBA)", "setting": "[3]", "value": 0.09}, {"measurement": "Activity", "setting": "[4]", "value": 47, "unit": "%"}, {"measurement": "Activity", "setting": "[5]", "value": 31, "unit": "%"}]}
{"compound": "COc1cc(O)c2c(C=O)c(-c3ccc(O)cc3O)oc2c1", "note": "[EBENFURAN II]", "values": [{"measurement": "EC50", "setting": "[1]", "value": 5.5, "unit": "µM"}, {"measurement": "relative binding affinity (RBA)", "setting": "[3]", "value": 0.18}, {"measurement": "Activity", "setting": "[4]", "value": 111, "unit": "%"}, {"measurement": "Activity", "setting": "[5]", "value": 64, "unit": "%"}]}
{"compound": "COc1cc(O)ccc1-c1oc2cc(OC)c(CC=C(C)C)c(O)c2c1C=O", "note": "[EBENFURAN IV]", "values": [{"measurement": "EC50", "setting": "[1]", "value": 3.9, "unit": "µM"}, {"measurement": "EC50", "setting": "[2]", "value": 6.7, "unit": "µM"}, {"measurement": "relative binding affinity (RBA)", "setting": "[3]", "value": 0.46}, {"measurement": "Activity", "setting": "[4]", "value": 54, "unit": "%"}, {"measurement": "Activity", "setting": "[5]", "value": 31, "unit": "%"}]}
{"compound": "C=C(C)C(O)Cc1c(OC)cc2oc(-c3ccc(O)cc3O)c(C=O)c2c1O", "note": "(stereo not drawn) [EBENFURAN VII]", "values": [{"measurement": "relative binding affinity (RBA)", "setting": "[3]", "value": 0.94}, {"measurement": "Activity", "setting": "[4]", "value": 123, "unit": "%"}, {"measurement": "Activity", "setting": "[5]", "value": 79, "unit": "%"}]}
{"compound": "COc1cc(O)ccc1-c1oc2cc(OC)c(CCC(C)(C)O)c(O)c2c1C=O", "note": "[EBENFURAN VI]", "values": [{"measurement": "EC50", "setting": "[2]", "value": 4.8, "unit": "µM"}, {"measurement": "relative binding affinity (RBA)", "setting": "[3]", "value": 0.06}, {"measurement": "Activity", "setting": "[4]", "value": 154, "unit": "%"}, {"measurement": "Activity", "setting": "[5]", "value": 118, "unit": "%"}]}
{"compound": "COc1cc2oc(-c3ccc(O)cc3O)c(C=O)c2c(O)c1CCC(C)(C)O", "note": "[EBENFURAN V]", "values": [{"measurement": "relative binding affinity (RBA)", "setting": "[3]", "value": 0.23}, {"measurement": "Activity", "setting": "[4]", "value": 115, "unit": "%"}, {"measurement": "Activity", "setting": "[5]", "value": 98, "unit": "%"}]}
{"compound": "C[C@]12CC[C@@H]3c4ccc(O)cc4CC[C@H]3[C@@H]1CC[C@@H]2O", "note": "[ESTRADIOL]", "values": [{"measurement": "Activity", "setting": "[6]", "value": 163, "unit": "%"}, {"measurement": "Activity", "setting": "[7]", "value": 104, "unit": "%"}]}
{"compound": "C[C@]12CC[C@@H]3c4ccc(O)cc4C[C@@H](CCCCCCCCC[S+]([O-])CCCC(F)(F)C(F)(F)F)[C@H]3[C@@H]1CC[C@@H]2O", "note": "(stereo partly drawn) [FULVESTRANT]", "values": [{"measurement": "Activity", "setting": "[8]", "value": 103, "unit": "%"}, {"measurement": "Activity", "setting": "[9]", "value": 63, "unit": "%"}]}
